Activity calls are given as the source filed them. No cut-off for these calls is given here.
Legend:
[1] = molecular target: T1, Glucocorticoid receptor (Homo sapiens, UniProt P04150); experiment: Transactivation activity of glucocorticoid receptor in HFF assessed as induction of aromatase activity by measuring beta-estradiol activity after 18 to 24 hrs by ELISA
T1 sequence (P04150 whole entry): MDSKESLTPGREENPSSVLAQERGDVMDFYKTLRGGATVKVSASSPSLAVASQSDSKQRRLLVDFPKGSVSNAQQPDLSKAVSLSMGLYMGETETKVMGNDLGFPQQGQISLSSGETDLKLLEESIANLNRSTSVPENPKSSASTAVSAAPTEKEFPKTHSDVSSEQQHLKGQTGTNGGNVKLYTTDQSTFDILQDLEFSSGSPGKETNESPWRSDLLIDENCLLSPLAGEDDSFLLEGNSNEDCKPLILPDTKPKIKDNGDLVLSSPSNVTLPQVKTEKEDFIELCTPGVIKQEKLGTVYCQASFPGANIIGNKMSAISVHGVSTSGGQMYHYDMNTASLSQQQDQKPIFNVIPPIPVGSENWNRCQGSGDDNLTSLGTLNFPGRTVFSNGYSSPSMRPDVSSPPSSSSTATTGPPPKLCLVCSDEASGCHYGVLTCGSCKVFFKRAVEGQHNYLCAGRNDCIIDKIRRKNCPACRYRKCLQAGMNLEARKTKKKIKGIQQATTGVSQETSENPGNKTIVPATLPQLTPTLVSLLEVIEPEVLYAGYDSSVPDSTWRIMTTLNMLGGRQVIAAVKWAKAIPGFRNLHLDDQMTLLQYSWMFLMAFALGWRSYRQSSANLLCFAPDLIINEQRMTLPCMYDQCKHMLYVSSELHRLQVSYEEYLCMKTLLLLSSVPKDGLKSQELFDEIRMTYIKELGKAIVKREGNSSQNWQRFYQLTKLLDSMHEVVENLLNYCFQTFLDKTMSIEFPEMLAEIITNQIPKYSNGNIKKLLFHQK

[2] = molecular target: T2, Glucocorticoid receptor (Homo sapiens) (UniProt P04150); experiment: Agonist activity at glucocorticoid receptor in human HeLa cells transfected with luciferase gene linked to MMTV promoter assessed as luciferase transactivation activity relative to Dexamethasone; type: functional, cell-based
T2 sequence (whole entry): T1 sequence (P04150 whole entry)
Outline: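 HeLa cells stably carrying an MMTV-luciferase construct were exposed to compound for 6 h at 37 °C, 5% CO2. Cells were then lysed and luminescence read with a Steady-Glo reagent. EC50 and % maximal efficacy were reported.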

[3] = molecular target: T2, Glucocorticoid receptor (Homo sapiens); experiment: Transactivation activity of glucocorticoid receptor in HFF assessed as induction of aromatase activity by measuring beta-estradiol activity after 18 to 24 hrs by ELISA relative to Dexamethasone
[4] = molecular target: T1, Glucocorticoid receptor; experiment: Agonist activity at glucocorticoid receptor in human HeLa cells transfected with luciferase gene linked to MMTV promoter assessed as luciferase transactivation activity; type: functional, cell-based
[5] = molecular target: T1, Glucocorticoid receptor; experiment: Agonist activity at glucocorticoid receptor in HFF assessed as inhibition of IL1-induced IL-6 production after 18 to 24 hrs; type: functional
[6] = molecular target: T3, Progesterone receptor (Homo sapiens, UniProt P06401); experiment: Displacement of tetramethylrhodamine-labeled RU-486 from human recombinant progesterone receptor expressed in baculovirus infected insect cells by fluorescence polarization assay
T3 sequence (P06401 whole entry): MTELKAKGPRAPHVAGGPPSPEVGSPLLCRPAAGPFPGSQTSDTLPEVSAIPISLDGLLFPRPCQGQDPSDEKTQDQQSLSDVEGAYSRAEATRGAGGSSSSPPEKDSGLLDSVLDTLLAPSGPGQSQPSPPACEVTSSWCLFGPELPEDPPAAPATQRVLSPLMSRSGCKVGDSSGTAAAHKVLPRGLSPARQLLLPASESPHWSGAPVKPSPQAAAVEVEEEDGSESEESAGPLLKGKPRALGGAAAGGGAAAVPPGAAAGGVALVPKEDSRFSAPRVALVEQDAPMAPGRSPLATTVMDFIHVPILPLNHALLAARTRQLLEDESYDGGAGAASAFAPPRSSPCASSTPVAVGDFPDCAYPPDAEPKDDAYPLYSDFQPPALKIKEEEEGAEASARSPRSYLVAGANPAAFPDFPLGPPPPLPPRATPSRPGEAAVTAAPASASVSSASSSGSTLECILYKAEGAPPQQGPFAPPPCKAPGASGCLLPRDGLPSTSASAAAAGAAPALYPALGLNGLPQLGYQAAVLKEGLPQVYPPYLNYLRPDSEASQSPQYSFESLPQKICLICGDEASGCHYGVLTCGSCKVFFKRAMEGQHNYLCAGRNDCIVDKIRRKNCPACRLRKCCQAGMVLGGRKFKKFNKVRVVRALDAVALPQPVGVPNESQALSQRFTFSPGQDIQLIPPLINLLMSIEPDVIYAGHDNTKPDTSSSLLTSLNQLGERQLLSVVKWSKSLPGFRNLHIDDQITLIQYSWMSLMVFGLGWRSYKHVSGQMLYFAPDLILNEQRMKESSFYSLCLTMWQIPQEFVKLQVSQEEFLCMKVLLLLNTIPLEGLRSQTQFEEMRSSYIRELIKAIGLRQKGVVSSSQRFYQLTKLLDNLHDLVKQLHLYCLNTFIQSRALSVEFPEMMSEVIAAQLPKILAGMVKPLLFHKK
Outline: (§1)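 Fluorescence polarization competition assays with recombinant human receptors in lysates of baculovirus-infected insect cells. Reactions contained 1% DMSO and ran 1 h at room temperature.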

[7] = molecular target: T1, Glucocorticoid receptor; experiment: Displacement of tetramethylrhodamine-labeled Dexamethasone from human recombinant glucocorticoid receptor expressed in baculovirus infected insect cells by fluorescence polarization assay
[8] = molecular target: T4, Mineralocorticoid receptor (Homo sapiens, UniProt P08235); experiment: Displacement of tetramethylrhodamine-labeled Dexamethasone from human recombinant mineralocorticoid receptor expressed in baculovirus infected insect cells by fluorescence polarization assay; outline: as §1
T4 sequence (P08235 whole entry): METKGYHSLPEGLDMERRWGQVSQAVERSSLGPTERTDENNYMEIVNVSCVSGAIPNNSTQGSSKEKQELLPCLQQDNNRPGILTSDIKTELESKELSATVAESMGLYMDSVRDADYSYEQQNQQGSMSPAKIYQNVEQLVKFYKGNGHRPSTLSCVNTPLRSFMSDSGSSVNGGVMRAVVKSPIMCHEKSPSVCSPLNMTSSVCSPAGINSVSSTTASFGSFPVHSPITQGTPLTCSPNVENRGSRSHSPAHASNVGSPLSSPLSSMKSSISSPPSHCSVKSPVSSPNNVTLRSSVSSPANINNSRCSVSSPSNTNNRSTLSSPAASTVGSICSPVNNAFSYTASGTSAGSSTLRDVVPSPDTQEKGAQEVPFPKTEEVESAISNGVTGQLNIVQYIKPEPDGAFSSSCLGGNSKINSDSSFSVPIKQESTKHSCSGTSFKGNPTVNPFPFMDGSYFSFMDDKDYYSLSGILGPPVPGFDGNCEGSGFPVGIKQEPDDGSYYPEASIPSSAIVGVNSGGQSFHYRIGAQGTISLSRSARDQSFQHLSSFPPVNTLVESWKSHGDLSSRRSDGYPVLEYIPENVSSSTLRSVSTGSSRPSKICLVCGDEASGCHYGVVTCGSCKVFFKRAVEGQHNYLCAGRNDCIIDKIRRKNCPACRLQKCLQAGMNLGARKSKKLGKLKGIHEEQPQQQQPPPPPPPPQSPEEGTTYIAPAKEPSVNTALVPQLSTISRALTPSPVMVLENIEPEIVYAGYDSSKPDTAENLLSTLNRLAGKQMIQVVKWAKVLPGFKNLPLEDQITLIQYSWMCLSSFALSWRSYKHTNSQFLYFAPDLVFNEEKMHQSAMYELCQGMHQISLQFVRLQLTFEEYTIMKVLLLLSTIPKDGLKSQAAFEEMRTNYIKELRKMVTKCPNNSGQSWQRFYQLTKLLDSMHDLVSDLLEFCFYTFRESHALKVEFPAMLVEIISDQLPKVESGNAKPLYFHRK

[9] = molecular target: T2, Glucocorticoid receptor (Homo sapiens); experiment: Agonist activity at glucocorticoid receptor in HFF assessed as inhibition of IL1-induced IL-6 production after 18 to 24 hrs relative to Dexamethasone; type: functional
Outline: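 Human foreskin fibroblasts stimulated with IL-1 (1 ng/mL) in the presence of test compound, incubated at 37 °C for 18–24 h. IL-6 in the culture medium was quantified by electrochemiluminescence, DELFIA or ELISA. IC50 and % maximal efficacy were reported.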

[10] = test system: Mus musculus; experiment: Antiinflammatory activity in po dosed mouse plasma assessed as inhibition of LPS-induced TNFalpha production administered 1 hr before LPS challenge measured after 1 hr; type: functional
Outline: (§2)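 Mice received compound orally in Cremophor RH 1 h before LPS challenge. Plasma TNF-α was measured 1 h after challenge. n = 8 per group; doses were 3 and 10 mg/kg.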

[11] = test system: Mus musculus; experiment: Antiinflammatory activity in mouse plasma assessed as inhibition of LPS-induced TNFalpha production at 10 mg/kg, po administered 1 hr before LPS challenge measured after 1 hr; type: functional; outline: as §2
[12] = organism: Homo sapiens; experiment: Selectivity ratio of IC50 for human recombinant glucocorticoid receptor to IC50 for human recombinant progesterone receptor
[13] = organism: Homo sapiens; experiment: Selectivity ratio of IC50 for human recombinant glucocorticoid receptor to IC50 for human recombinant mineralocorticoid receptor
[14] = test system: Mus musculus; experiment: Antiinflammatory activity in mouse plasma assessed as inhibition of LPS-induced TNFalpha production at 3 mg/kg, po administered 1 hr before LPS challenge measured after 1 hr; type: functional; outline: as §2

| Compound | EC50 ([1]; read-out: EC50) | Efficacy [2] | Efficacy [3] | EC50 [4] | IC50 [5] | IC50 [6] | IC50 [7] | IC50 [8] | Efficacy [9] | ED50 [10] | inhibition in vivo at 10 mg/kg [11] | Ratio IC50 [12] | EC50 [1] | Ratio IC50 [13] | inhibition [14] | inhibition in vivo at 3 mg/kg [14] |
| --- | --- | --- | --- | --- | --- | --- | --- | --- | --- | --- | --- | --- | --- | --- | --- | --- |
| COc1ccc(F)cc1C(C)(C)C[C@@](O)(Cc1cc2cc(C#N)ccc2[nH]1)C(F)(F)F | 6 nM | 10% | 71% | 36 nM | 3 nM | 155 nM | 1 nM | 45 nM | 90% | – | – | – | – | – | – | – |
| CC(C)(C[C@@](O)(Cc1cc2ccccc2[nH]1)C(F)(F)F)c1cc(Br)cc2c1OCC2 | – | – | – | – | – | – | – | – | – | < 10 mg/kg | 61% | – | – | – | – | – |
| COc1ccc(F)cc1C(C)(C)CC(O)(Cc1cc2c(C#N)cccc2[nH]1)C(F)(F)F (racemic) | 21 nM | – | 91% | – | 8 nM | 440 nM | 5 nM | 225 nM | 91% | – | – | 90 | – | – | – | – |
| CCc1cccc2[nH]c(CC(O)(CC(C)(C)c3cc(F)ccc3OC)C(F)(F)F)cc12 (racemic) | – | – | 49% | – | 88 nM | 1000 nM | 28 nM | 790 nM | 90% | – | – | 30 | Not Active | – | – | – |
| COc1ccc(F)cc1C(C)(C)CC(O)(Cc1cc2cc(C#N)ccc2[nH]1)C(F)(F)F (racemic) | 28 nM | – | 81% | – | 11 nM | 815 nM | 8 nM | 415 nM | 89% | – | – | 100 | – | 50 | – | – |
| COc1ccc(F)cc1C(C)(C)CC(O)(Cc1cc2ccc(C#N)cc2[nH]1)C(F)(F)F (racemic) | 113 nM | – | 98% | – | 14 nM | 395 nM | 14 nM | 435 nM | 91% | – | – | 30 | – | 30 | – | – |
| CC(C)(CC(O)(Cc1cc2ccccc2[nH]1)C(F)(F)F)c1cc(C#N)cc2c1OCC2 (racemic) | 356 nM | – | 55% | – | 104 nM | 710 nM | 15 nM | 405 nM | 65% | – | – | 50 | – | – | – | – |
| CC(C)(CC(O)(Cc1cc2ccccc2[nH]1)C(F)(F)F)c1cc(S(C)(=O)=O)cc2c1OCC2 (racemic) | – | 20% | – | > 2000 nM | 100 nM | > 2000 nM | 6 nM | 610 nM | 84% | – | – | > 300 | – | 100 | – | – |
| CC(C)(CC(O)(Cc1cc2cc(C#N)ccc2[nH]1)C(F)(F)F)c1cc(S(C)(=O)=O)cc2c1OCC2 (racemic) | 80 nM | 4% | 63% | > 2000 nM | 49 nM | > 2000 nM | 5 nM | 1450 nM | 85% | < 10 mg/kg | 77% | – | – | – | inactive | – |
| CC(C)(CC(O)(Cc1cc2ccc(C#N)cc2[nH]1)C(F)(F)F)c1cc(S(C)(=O)=O)cc2c1OCC2 (racemic) | 125 nM | 10% | 98% | > 2000 nM | 39 nM | > 2000 nM | 5 nM | 430 nM | 89% | < 10 mg/kg | 66% | – | – | – | – | 66% |
